Experimental data as given in ChEMBL document CHEMBL3621102, “Structure-activity study of quinazoline derivatives leading to the discovery of potent EGFR-T790M inhibitors” (Eur J Med Chem, 2015).
Calls of active or inactive are those of the source. The rule behind the calls is not given here.

Legend:
[1] = AUC (0 to infinity) in Sprague-Dawley rat at 1 mg/kg, iv by LC/MS/MS method; type: ADME, organism-based; set-up: dose 1 mg/kg, time infinity, route intravenous; conditions: in vivo
Method in brief: (§1)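 Male Sprague-Dawley rats (n = 3) dosed once at 1 mg/kg iv via tail vein, or once at 5 mg/kg by oral gavage, using the same formulation. Serial blood samples were taken over 24 h. Plasma levels were measured by LC/MS/MS (C18 column, 10 mM ammonium formate-0.1% formic acid water/methanol 10/90, ESI positive). Parameters were derived by noncompartmental analysis.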

[2] = Clearance in Sprague-Dawley rat at 1 mg/kg, iv incubated for 24 hrs by LC/MS/MS method; type: ADME, organism-based; conditions: in vivo; method in brief: as §1
[3] = molecular target: Epidermal growth factor receptor (Homo sapiens, UniProt P00533); experiment: Inhibition of EGFR (unknown origin) by ELISA method
Epidermal growth factor receptor, sequence (P00533 whole entry): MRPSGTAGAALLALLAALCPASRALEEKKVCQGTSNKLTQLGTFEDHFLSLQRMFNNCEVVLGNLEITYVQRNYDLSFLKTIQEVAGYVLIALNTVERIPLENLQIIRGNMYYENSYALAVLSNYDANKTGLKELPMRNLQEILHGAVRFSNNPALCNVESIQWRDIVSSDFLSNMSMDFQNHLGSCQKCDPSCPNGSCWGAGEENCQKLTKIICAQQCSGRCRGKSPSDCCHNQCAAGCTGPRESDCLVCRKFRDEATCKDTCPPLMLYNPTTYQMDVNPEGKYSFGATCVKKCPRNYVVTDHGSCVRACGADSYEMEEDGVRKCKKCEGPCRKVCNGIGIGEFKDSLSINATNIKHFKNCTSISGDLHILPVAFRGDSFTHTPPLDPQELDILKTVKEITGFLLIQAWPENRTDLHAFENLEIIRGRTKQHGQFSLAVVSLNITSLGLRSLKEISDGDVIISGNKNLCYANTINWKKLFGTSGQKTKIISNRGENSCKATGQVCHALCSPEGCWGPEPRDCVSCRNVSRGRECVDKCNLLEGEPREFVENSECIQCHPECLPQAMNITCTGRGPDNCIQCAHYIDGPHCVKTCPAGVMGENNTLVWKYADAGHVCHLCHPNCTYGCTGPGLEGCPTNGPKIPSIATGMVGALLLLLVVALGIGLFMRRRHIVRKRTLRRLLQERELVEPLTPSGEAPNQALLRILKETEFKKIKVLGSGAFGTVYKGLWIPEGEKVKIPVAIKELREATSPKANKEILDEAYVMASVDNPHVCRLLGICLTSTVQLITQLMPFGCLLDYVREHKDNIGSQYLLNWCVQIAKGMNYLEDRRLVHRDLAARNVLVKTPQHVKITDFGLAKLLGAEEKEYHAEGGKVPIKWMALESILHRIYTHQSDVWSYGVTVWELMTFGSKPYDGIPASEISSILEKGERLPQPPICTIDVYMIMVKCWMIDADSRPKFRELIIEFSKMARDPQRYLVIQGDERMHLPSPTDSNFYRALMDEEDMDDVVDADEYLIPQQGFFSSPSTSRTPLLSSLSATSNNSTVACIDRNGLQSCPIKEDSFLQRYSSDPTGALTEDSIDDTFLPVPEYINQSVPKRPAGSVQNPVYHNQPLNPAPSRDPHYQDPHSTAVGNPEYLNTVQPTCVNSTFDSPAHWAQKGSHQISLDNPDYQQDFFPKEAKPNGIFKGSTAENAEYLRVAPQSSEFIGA

[4] = Elimination half-life in Sprague-Dawley rat at 1 mg/kg, iv incubated for 24 hrs by LC/MS/MS method; type: ADME, organism-based; conditions: in vivo, read-out: beta t1/2 (converted); method in brief: as §1
[5] = Bioavailability in Sprague-Dawley rat at 1 mg/kg, iv incubated for 24 hrs by LC/MS/MS method; type: ADME, organism-based; conditions: in vivo; method in brief: as §1
NCI-H1975 [6] = experiment: Antitumor activity against human NCI-H1975 cells xenografted in BALB/c mouse assessed as tumor growth inhibition at 50 mg/kg po, qd for 21 days; type: functional, organism-based
Method in brief: (§2)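 Athymic mice received 2 × 10⁶ tumour cells subcutaneously in the right flank. At 100–300 mm³ they were randomised to control and treatment groups (n = 6); controls received vehicle alone. Tumour volume = length × width²/2 and RTV = Vt/V0.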

NCI-H1975 [7] = experiment: Antiproliferative activity against human NCI-H1975 cells assessed as growth inhibition; type: functional
Method in brief: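 NCI-H1975 cells were grown in RPMI with 1 mM sodium pyruvate, 10% FBS and 1% penicillin-streptomycin, under humidified 5% CO₂ at 37 °C. Growth inhibition was read as GI₅₀.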

[8] = Mean residence time in Sprague-Dawley rat at 1 mg/kg, iv incubated for 24 hrs by LC/MS/MS method; type: ADME, organism-based; conditions: in vivo; method in brief: as §1
[9] = AUC (0 to 24 hrs) in Sprague-Dawley rat at 1 mg/kg, iv by LC/MS/MS method; type: ADME, organism-based; set-up: time < 24 hr, dose 1 mg/kg, route intravenous; conditions: in vivo; method in brief: as §1
[10] = Apparent volume of distribution in Sprague-Dawley rat at 1 mg/kg, iv incubated for 24 hrs by LC/MS/MS method; type: ADME, organism-based; conditions: in vivo, read-out: Vd(app); method in brief: as §1
A-431 = experiment: Antitumor activity against human A431 cells xenografted in BALB/c mouse assessed as tumor growth inhibition at 5 mg/kg po, qd for 18 days; type: functional, organism-based; method in brief: as §2
HCC827 = experiment: Antitumor activity against human HCC827 cells xenografted in BALB/c mouse assessed as tumor growth inhibition at 5 mg/kg po, qd for 12 days; type: functional, organism-based; method in brief: as §2
NCI-H1975 [11] = experiment: Antitumor activity against human NCI-H1975 cells xenografted in BALB/c mouse assessed as tumor growth inhibition at 30 mg/kg po, qd for 21 days relative to control; type: functional, organism-based; method in brief: as §2

Row | Compound | IC50 [3] | other results
1 | CC(C)NC/C=C/C(=O)Nc1cc2c(Nc3ccc(F)c(Cl)c3)ncnc2cc1O[C@H]1CCOC1 | 7 nM | AUC(0-inf) [1]: 197 ng·h/mL; clearance [2]: 90 mL/min/kg; half-life [4]: 9.9 h; bioavailability [5]: < 5%; TGI (NCI-H1975 [6]): inactive; GI50 (NCI-H1975 [7]): 22.4 nM; MRT [8]: 8.8 h; AUC(0-t) at 24 h [9]: 166 ng·h/mL; Vd [10]: 6.5 L/kg
2 | C#Cc1cccc(Nc2ncnc3cc(OC)c(NC(=O)/C=C/CN(C)C4CC4)cc23)c1 | 3.3 nM | GI50 (NCI-H1975 [7]): 70.5 nM
3 | COc1cc2ncnc(Nc3ccc(F)c(Cl)c3)c2cc1NC(=O)/C=C/CN1CC[S+]([O-])CC1 | > 1000 nM | 
4 | CN(C)C/C=C/C(=O)Nc1cc2c(Nc3ccc(F)c(Cl)c3)ncnc2cc1O[C@H]1CCOC1 [AFATINIB] |  | AUC(0-inf) [1]: 324 ng·h/mL; clearance [2]: 54.2 mL/min/kg; half-life [4]: 9.6 h; bioavailability [5]: 62.3%; GI50 (NCI-H1975 [7]): 107 nM; MRT [8]: 10.6 h; AUC(0-t) at 24 h [9]: 277 ng·h/mL; Vd [10]: 10.8 L/kg
5 | CN(C)C/C=C/C(=O)Nc1cc2c(Nc3ccc(F)c(C#N)c3)ncnc2cc1O[C@H]1CCOC1 | 147 nM | 
6 | CN(C)C/C=C/C(=O)Nc1cc2c(Nc3ccc(OCc4ccccn4)c(Cl)c3)ncnc2cc1O[C@H]1CCOC1 | 8.1 nM | 
7 | COCCOc1cc2ncnc(Nc3ccc(F)c(C#N)c3)c2cc1NC(=O)/C=C/CN(C)C | > 1000 nM | 
8 | COc1cc2ncnc(Nc3ccc(F)c(Cl)c3)c2cc1NC(=O)/C=C/CN1CCCCC1 [DACOMITINIB ANHYDROUS] |  | GI50 (NCI-H1975 [7]): 123 nM
9 | O=C(/C=C/CNC1CC1)Nc1cc2c(Nc3ccc(F)c(Cl)c3)ncnc2cc1OC(F)F | 9.6 nM | GI50 (NCI-H1975 [7]): 34.6 nM
10 | C=CC(=O)Nc1cc2c(Nc3ccc(Br)cc3F)ncnc2cc1O[C@H]1CCOC1 | 121 nM | 
11 | COCCOc1cc2ncnc(Nc3ccc(OCc4ccccn4)c(Cl)c3)c2cc1NC(=O)/C=C/CN(C)C | 5.4 nM | 
12 | COc1cc2ncnc(Nc3ccc(F)c(Cl)c3)c2cc1NC(=O)/C=C/CN(C)C1CC1 | 26.9 nM | GI50 (NCI-H1975 [7]): 32.2 nM
13 | C=CC(=O)Nc1cc2c(Nc3ccc(Cl)c(C(F)(F)F)c3)ncnc2cc1O[C@H]1CCOC1 | 105 nM | 
14 | CCOc1cc2ncnc(Nc3ccc(F)c(Cl)c3)c2cc1NC(=O)/C=C/CN(C)C1CC1 | 5.5 nM | GI50 (NCI-H1975 [7]): 160 nM
15 | CN(C)C/C=C/C(=O)Nc1cc2c(Nc3ccc(OCc4cccc(F)c4)c(Cl)c3)ncnc2cc1O[C@H]1CCOC1 | 510 nM | 
16 | C=CC(=O)Nc1cc2c(Nc3ccc(F)c(C#N)c3)ncnc2cc1OCCOC | 196 nM | 
17 | C=CC(=O)Nc1cc2c(Nc3ccc(OCc4cccc(F)c4)c(Cl)c3)ncnc2cc1O[C@H]1CCOC1 | 560 nM | 
18 | C#Cc1cccc(Nc2ncnc3cc(OCCOC)c(NC(=O)C=C)cc23)c1 | 1.8 nM | 
19 | CN(C)C/C=C/C(=O)Nc1cc2c(Nc3ccc(F)c(Cl)c3)ncnc2cc1O[C@H]1CCOC1 |  | TGI (A-431): Active; TGI (HCC827): Active; TGI (NCI-H1975 [11]): Active
20 | O=C1CCN(C/C=C/C(=O)Nc2cc3c(Nc4ccc(F)c(Cl)c4)ncnc3cc2O[C@H]2CCOC2)CC1 | 520 nM | 
21 | C#Cc1cccc(Nc2ncnc3cc(OC4CCN(C)CC4)c(NC(=O)/C=C/CN(C)C)cc23)c1 | 8.1 nM | 
22 | COCCOc1cc2ncnc(Nc3ccc(OCc4cccc(F)c4)c(Cl)c3)c2cc1NC(=O)/C=C/CN(C)C | > 1000 nM | 
23 | O=C(/C=C/CN1CCCCC1)Nc1cc2c(Nc3ccc(F)c(Cl)c3)ncnc2cc1O[C@H]1CCOC1 | 5.3 nM | GI50 (NCI-H1975 [7]): 168 nM
24 | C=CC(=O)Nc1cc2c(Nc3ccc(F)c(C#N)c3)ncnc2cc1O[C@H]1CCOC1 | 167 nM | 
25 | COc1cc2ncnc(Nc3ccc(F)c(Cl)c3)c2cc1NC(=O)/C=C/CNC1CC(F)(F)C1 | 141 nM | GI50 (NCI-H1975 [7]): 98.7 nM
26 | C=CC(=O)Nc1cc2c(Nc3ccc(OCc4ccccn4)cc3)ncnc2cc1O[C@H]1CCOC1 | 100 nM | 
27 | C=CC(=O)Nc1cc2c(Nc3ccc(NC(=O)C=C)c(C(F)(F)F)c3)ncnc2cc1OCCOC | 115 nM | 

Row | Compound | IC50 [3] | other results
28 | C=CC(=O)Nc1cc2c(Nc3ccc(OCc4cccc(F)c4)c(Cl)c3)ncnc2cc1OCCOC | 102 nM | 
29 | O=C(/C=C/CNC1CC1)Nc1cc2c(Nc3ccc(F)c(Cl)c3)ncnc2cc1OCC(F)(F)F |  | GI50 (NCI-H1975 [7]): 20.3 nM
30 | COCCOc1cc2ncnc(Nc3ccc(Cl)c(C(F)(F)F)c3)c2cc1NC(=O)/C=C/CN(C)C | 574 nM | 
31 | C#Cc1cccc(Nc2ncnc3cc(O[C@H]4CCOC4)c(NC(=O)/C=C/CN(C)C)cc23)c1 | 1.2 nM | 
32 | COCCOc1cc2ncnc(Nc3ccc(F)c(Cl)c3)c2cc1NC(=O)/C=C/CN1CC[S+]([O-])CC1 | 357 nM | 
33 | COc1cc2ncnc(Nc3ccc(F)c(Cl)c3)c2cc1NC(=O)/C=C/CN(C1CC1)C1CC1 | > 1000 nM | 
34 | C#Cc1cccc(Nc2ncnc3cc(OC4CCOCC4)c(NC(=O)/C=C/CN(C)C)cc23)c1 | 6 nM | 
35 | C#Cc1cccc(Nc2ncnc3cc(OCC)c(NC(=O)/C=C/CN4CCCCC4)cc23)c1 | 6.1 nM | GI50 (NCI-H1975 [7]): 30.4 nM
36 | C#Cc1cccc(Nc2ncnc3cc(O[C@H]4CCOC4)c(NC(=O)/C=C/CN4CCCCC4)cc23)c1 | 5.3 nM | GI50 (NCI-H1975 [7]): 40.1 nM
37 | COCCOc1cc2ncnc(Nc3ccc(F)c(Cl)c3)c2cc1NC(=O)/C=C/CN(C)C | 1.2 nM | 
38 | COCCOc1cc2ncnc(Nc3ccc(NC(=O)/C=C/CN(C)C)c(C(F)(F)F)c3)c2cc1NC(=O)/C=C/CN(C)C | 102 nM | 
39 | COCCOc1cc2ncnc(Nc3ccc(F)c(Cl)c3)c2cc1NC(=O)/C=C/CN1CCCCC1 | 2.1 nM | GI50 (NCI-H1975 [7]): 92.3 nM
40 | C=CC(=O)Nc1cc2c(Nc3ccc(F)c(Cl)c3)ncnc2cc1O[C@H]1CCOC1 | 5.8 nM | 
41 | C#Cc1cccc(Nc2ncnc3cc(OC)c(NC(=O)/C=C/CN4CCCCC4)cc23)c1 | 2.7 nM | GI50 (NCI-H1975 [7]): 48.9 nM
42 | CCOc1cc2ncnc(Nc3ccc(F)c(Cl)c3)c2cc1NC(=O)/C=C/CN(C1CC1)C1CC1 | > 1000 nM | 
43 | C=CC(=O)Nc1cc2c(Nc3ccc(OCc4cccc(F)c4)cc3)ncnc2cc1O[C@H]1CCOC1 | 72.2 nM | 
44 | O=C(/C=C/CN(C1CC1)C1CC1)Nc1cc2c(Nc3ccc(F)c(Cl)c3)ncnc2cc1O[C@H]1CCOC1 | > 1000 nM | 
45 | C=CC(=O)Nc1cc2c(Nc3ccc(Cl)c(C(F)(F)F)c3)ncnc2cc1OCCOC | > 1000 nM | 
46 | COCCOc1cc2ncnc(Nc3ccc(Br)cc3F)c2cc1NC(=O)/C=C/CN(C)C | 3 nM | 
47 | CN(C)C/C=C/C(=O)Nc1cc2c(Nc3ccc(OCc4ccccn4)cc3)ncnc2cc1O[C@H]1CCOC1 | 9 nM | 
48 | COCCOc1cc2ncnc(Nc3ccc(OCc4cccc(F)c4)cc3)c2cc1NC(=O)/C=C/CN(C)C | 91 nM | 
49 | O=C(/C=C/CN1CC[S+]([O-])CC1)Nc1cc2c(Nc3ccc(F)c(Cl)c3)ncnc2cc1O[C@H]1CCOC1 | 109 nM | 
50 | COCCOc1cc2ncnc(Nc3ccc(OCc4ccccn4)cc3)c2cc1NC(=O)/C=C/CN(C)C | 10 nM | 
51 | C#Cc1cccc(Nc2ncnc3cc(O[C@H]4CCOC4)c(NC(=O)C=C)cc23)c1 | 32.2 nM | 
52 | C#Cc1cccc(Nc2ncnc3cc(O[C@H]4CCOC4)c(NC(=O)/C=C/CNC(C)C)cc23)c1 | 6.4 nM | AUC(0-inf) [1]: 105 ng·h/mL; clearance [2]: 170 mL/min/kg; half-life [4]: 1.5 h; bioavailability [5]: < 5%; TGI (NCI-H1975 [6]): inactive; GI50 (NCI-H1975 [7]): 19.8 nM; MRT [8]: 2.6 h; AUC(0-t) at 24 h [9]: 92.6 ng·h/mL; Vd [10]: 7.4 L/kg
53 | CN(C)C/C=C/C(=O)Nc1cc2c(Nc3ccc(OCc4cccc(F)c4)cc3)ncnc2cc1O[C@H]1CCOC1 | 134 nM | 
54 | COCCOc1cc2ncnc(Nc3ccc(F)c(Cl)c3)c2cc1NC(=O)/C=C/CN(C)C1CC1 | 8.9 nM | GI50 (NCI-H1975 [7]): 87.1 nM
